Results: the EternaBench riboswitch data

Test system: MS2 coat protein
Assay: apparent Kd, MS2 coat protein; higher = weaker binding; RNA-MaP array
Summary of the method: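 In Tris-HCl pH 7.5 buffer with KCl, MgCl2, BSA, DTT, tRNA and Tween20, with or without input ligand, fluorescently labeled MS2 coat protein at 1.5 nM to 3 μM was incubated at room temperature with designed RNAs. The RNAs had been transcribed on an Illumina sequencing chip from sequenced DNA templates, and incubation ran 0.8–1.5 h at the lowest to 10–20 min at the highest concentrations. Apparent Kd is the median of binding-curve fits for individual clusters. Designs measured on fewer than 10 clusters were excluded.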

[1] = designed as: OFF switch for flavin mononucleotide, no ligand
[2] = ligand present: flavin mononucleotide, designed as: OFF switch for flavin mononucleotide
[3] = designed as: ON switch for flavin mononucleotide, no ligand
[4] = ligand present: flavin mononucleotide, designed as: ON switch for flavin mononucleotide
[5] = designed as: OFF switch for theophylline, no ligand
[6] = ligand present: theophylline, designed as: OFF switch for theophylline
[7] = designed as: OFF switch for tryptophan, no ligand
[8] = ligand present: tryptophan, designed as: OFF switch for tryptophan

Sequence: CGUAUGGGUGUCAGGAUAUGCGGGACGCUGUUACUGCAGAAGGGACAUGAGGAUCACCCAUGUAGUUCCAGACC
- apparent Kd [1]: 18.4 nM
- apparent Kd [2]: 33.3 nM

Sequence: CACAUGUAAGGAUAUAGUGAACUAAAGCAACUAGAUGUAAACUAGAAGGUACAUGAGGAUCACCCAUGUAAAGG
- apparent Kd [1]: 17.3 nM

Sequence: AAAGGUCAGGAGAAGGUGCCUCUAUUACGUCGGCAAGGAUAUCCACAGCGGGCGAUUAUGCGUACAUGAGGAUCACCCAUGUUA
- apparent Kd [1]: 92.3 nM
- apparent Kd [2]: 43.5 nM

Sequence: UGCUAAAGUGAGAAGGGUGGACCACUCAUCGAGUAUGACACAUGAGGAUCACCCAUGUACGCUCCACAGGAUAUCAAAUUGAGG
- apparent Kd [3]: 156 nM
- apparent Kd [4]: 28.8 nM

Sequence: UAAUCAGUGAUAGGAUAUCGUAGCUCAGAUAGGCGAGAAGGAUCUGACUCCACAUGAGGAUCACCCAUGUUGUACAUACAGGAC
- apparent Kd [3]: 19.5 nM
- apparent Kd [4]: 17.1 nM

Sequence: UAAAAGUUAGGAUAUACUAGUGAGCAAUGAAUAACAAAGUAACAUGAGGAUCACCCAUGUAGAAGGAACUGCAG
- apparent Kd [1]: 12.1 nM
- apparent Kd [2]: 12.4 nM

Sequence: ACUCCGUCGUAGAAGGGAAAAUGCUUGGCGUCUCUCGGGUACAUGAGGAUCACCCAUGUUACGGUUCAGGAUAUACAGACUGCU
- apparent Kd [1]: 10.5 nM
- apparent Kd [2]: 10.6 nM

Sequence: GCAUUCGGAUUAGGAUAUCUACAUCAUUCGUUUGGGAUAGAGCUACAUGAGGAUCACCCAUGUGUAGAGAAGGAAUAUGAACAC
- apparent Kd [3]: 79 nM
- apparent Kd [4]: 83.9 nM

Sequence: CUCAGCGGGCUAGGAUAUGGCCUGUGGUUUAGGCCAGAAGGAGCUCACUAAGCACAUGAGGAUCACCCAUGUCUCAAUGCCUGA
- apparent Kd [3]: 14.8 nM
- apparent Kd [4]: 8.84 nM

Sequence: ACGUGGGUAACCAAGGAUAUAUUUACACCCACAUGAGGAUCACCCAUGUUCUUGCAGGCAUAUAAAUAGAAGGUGGAAACGCAGUG
- apparent Kd [3]: 379 nM
- apparent Kd [4]: 129 nM

Sequence: GCAAAAGCGCUCUAGAGACAUGAGGAUCACCCAUGUGUGGGUAGAAGGUCCUACGUACCAUUAAGGAAGGAUAUACACAUAUAU
- apparent Kd [3]: 1090 nM
- apparent Kd [4]: 540 nM

Sequence: AUAAACCUAACAUGAGGAUCACCCAUGUCCUCCGUCGGUCGAAGAAGGAGUAAUGCUUAUUUUUACUAGGAUAUUCGUAAUCAC
- apparent Kd [1]: 90.2 nM
- apparent Kd [2]: 216 nM

Sequence: AUGUAACAUGAGGAUCACCCAUGUAAGGAUAUGCAACAAAACUCUGAAUCGUAAGUUCGCAGAAGGUACAUUAG
- apparent Kd [1]: 28.4 nM
- apparent Kd [2]: 27.3 nM

Sequence: GAAUGGAAAGGAUAUCGCUGUUCUGACAUGAGGAUCACCCAUGUACGUGUUAGCUUGUUUCGAGAAGGUUCCACUC
- apparent Kd [1]: 15.6 nM
- apparent Kd [2]: 21.8 nM

Sequence: UUAGAUCGUGUCAGGAUAUCGGACCGGCCCGCCUCCGAGAAGGGACAUGAGGAUCACCCAUGUCACGGUCCAUU
- apparent Kd [1]: 7.73 nM
- apparent Kd [2]: 7.84 nM

Sequence: GCUAGUAGAGAGAAGGAGCUUGAAUAUUUAGCGCUAGGAUAUCUUCGGUAGCCGUAGAGCAUACAUGAGGAUCACCCAUGUCCG
- apparent Kd [3]: 52.7 nM
- apparent Kd [4]: 27.8 nM

Sequence: CUGUAGACAGGAUAUGUUGUGCCGUACAUGAGGAUCACCCAUGUGAGAUCUCGCUACCAUACAGAAGGGUCUAAAC
- apparent Kd [1]: 43.2 nM
- apparent Kd [2]: 57.4 nM

Sequence: CCAGCGAGUUAGACCUUACAUGAGGAUCACCCAUGUUGGCGUAGAAGGACGCUCAUAAGCACUGCGUAGGAUAUACUCACCAAU
- apparent Kd [1]: 7.99 nM
- apparent Kd [2]: 10.4 nM

Sequence: AAAUGGAUCGAAGGAUAUCCCCAGACAUGAGGAUCACCCAUGUGAGGGUACAGUUAUUGUUAUCAGGAGAAGGUCGCAUUCAAA
- apparent Kd [1]: 10.3 nM
- apparent Kd [2]: 9.5 nM

Sequence: CUUCGGCCCAGGGAGAUGACCACAUGAGGAUCACCCAUGUACAGAAGGAGUAUCGGUAGGCCAUACUAGGAUAUGUGAAUAGAC
- apparent Kd [3]: 25.8 nM
- apparent Kd [4]: 31.4 nM

Sequence: ACACGUGACAAGGAUACCAGCCUGGCUAGUUCAAACCCUCACAUGAGGAUCACCCAUGUAGGCCCUUGGCAGCCUAUAGUCUAAG
- apparent Kd [5]: 31.9 nM
- apparent Kd [6]: 83.9 nM

Sequence: UGACGUGGUAAGAAGGCAAGAGCAGGGCAGGAUUGAGGAUAUUACGGACAGACAUGAGGAUCACCCAUGUAGAGCCAUAACCGG
- apparent Kd [3]: 8.55 nM
- apparent Kd [4]: 7.89 nM

Sequence: AAUAUUAUGUCGGCCGCCACUUCCCACAAGAGGUGCCUGCACCCACAUGAGGAUCACCCAUGUCGAAGGACCGGGACGCUCAAUU
- apparent Kd (designed as: ON switch for tryptophan, no ligand): 16.8 nM
- apparent Kd (ligand present: tryptophan, designed as: ON switch for tryptophan): 15.6 nM

Sequence: UAGGUGCUAGGAGGAUAUUGUGAAUUUAAUUUUCAAGAAGGCCUGAACAGACUGCACAUGAGGAUCACCCAUGUAUCCAACGUC
- apparent Kd [1]: 17.2 nM
- apparent Kd [2]: 11.7 nM

Sequence: AUUAGAAUGCGAGGAUAUGGUAAAUUCAUGCAUCCAGAAGGCGCGUCAGUAGAACAUGAGGAUCACCCAUGUGAUUGUUGUGGC
- apparent Kd [1]: 22.8 nM
- apparent Kd [2]: 26.9 nM

Sequence: AGAUCGCUGACCGCGGGAGAUGCGCAGGAUACCAGCCUAAUGUCCGGCCCUUGGCAGCCUGUAACAUGAGGAUCACCCAUGUGAA
- apparent Kd [5]: 17.1 nM
- apparent Kd [6]: 31 nM

Sequence: AUUGCCCAAGGAUAUCUAUUUAGAAACAUGAGGAUCACCCAUGUCAUAAUGUUAGGCUCAAGAGAAGGUGGAAGCU
- apparent Kd [1]: 8.33 nM
- apparent Kd [2]: 8.37 nM

Sequence: ACGGGUGACAAGAAGGGCUAGGUAACAUGCCGUAGACUAGAAUAACAUGAGGAUCACCCAUGUAAGCAGGAUAUUGUAUAAUAA
- apparent Kd [3]: 156 nM
- apparent Kd [4]: 52.8 nM

Sequence: AGAUCUAACGCAGGAUAUAGUGCGGGAAAACCUAAACAUGAGGAUCACCCAUGUCUGCUACAAAGCUAGAAGGGCGUUCGGGAA
- apparent Kd [3]: 46.4 nM
- apparent Kd [4]: 23.8 nM

Sequence: GCGGGAGAUCAGAAGGCUAUAACGUUUCACAUGAGGAUCACCCAUGUGGGCUCCUAGGGAUGGAUAGAGGAUAUGACCGAAUAU
- apparent Kd [1]: 12.9 nM
- apparent Kd [2]: 13.3 nM

Sequence: UUAUGUGACGAGGAUAUGAAAAGGAGUGGUGAAUCAGAAGGCGUAACAUGAGGAUCACCCAUGUCAGUGGGCCU
- apparent Kd [1]: 49.6 nM
- apparent Kd [2]: 71.3 nM

Sequence: UGAGAUAACGCAGGAUAUCAUGCGGCAGUGUAGUGAGAAGGGCGAAUGCAAGGGUCAGACAUGAGGAUCACCCAUGUUCAUAGC
- apparent Kd [1]: 17.2 nM
- apparent Kd [2]: 12.5 nM

Sequence: GAUUUACAUGAGGAUCACCCAUGUGAGGAUAUGCCGUACAUCGCGCUCUGAGCUAGUUGCAGAAGGCACAUGAU
- apparent Kd [1]: 18.9 nM
- apparent Kd [2]: 18.3 nM

Sequence: AGCGUGUAAGGAUAUCCAAUUGAUGGGAGCGGAUCUUCCCAGGAGAAGGUACAUGAGGAUCACCCAUGUGGCGC
- apparent Kd [1]: 37.2 nM
- apparent Kd [2]: 35 nM

Sequence: AUACAAGCAAUGGAGGAUAUCGCAGAAAUCACAUGAGGAUCACCCAUGUCUUACCGUAUGUCGAGCGAGAAGGCCACGGUGCGAGU
- apparent Kd [3]: 35.5 nM
- apparent Kd [4]: 17.3 nM

Sequence: CAAUCUACCACCGGCCUACUGUACACUCGCCGAGGACCGGUACGGCCGCCACUCGACGUUCGACAUGAGGAUCACCCAUGUGGGU
- apparent Kd [7]: 168 nM
- apparent Kd [8]: 334 nM

Sequence: AGGCCACAUGAGGAUCACCCAUGUAAGGAUAUUGGAGCAUGGAAACGCUGUGCGCAUGCAAGAAGGUACACGGA
- apparent Kd [1]: 24.7 nM
- apparent Kd [2]: 20.5 nM

Sequence: UAAGACGCAGGAUAUACAUGAGGAUCACCCAUGUGCAUACAAGUCAAGAGGUACAUAAGUAGAAGGGCGUGGAU
- apparent Kd [1]: 9.42 nM
- apparent Kd [2]: 14.7 nM

Sequence: GACGUCGCCUUAGGAUAUGCCCAUUACAUGAGGAUCACCCAUGUUUCUUAAAGAGGAUCCGCAUGGCAGAAGGAAGGUCUCCAC
- apparent Kd [1]: 25.4 nM
- apparent Kd [2]: 59.4 nM

Sequence: CCCACAAGCACGGCCGCCACUAUAUUAAUUACUGUCCUAGAACAUGAGGAUCACCCAUGUUAAUGUAGGACCGGGUGCGGGCCCG
- apparent Kd [7]: 9.57 nM
- apparent Kd [8]: 12.8 nM

Sequence: CAUUAUCGCGUUAGGAUAUGAACAAGAAAUCGGCUACAGAAGGAACAUGAGGAUCACCCAUGUAUGAUCAAGAC
- apparent Kd [1]: 13.1 nM
- apparent Kd [2]: 10.7 nM

Sequence: ACCCGACAUGAGGAUCACCCAUGUGGUUUCGGUCGAGGAUAUUCAAUCUGAAUUAUGUAGGAAGAAGGCGAUACCC
- apparent Kd [3]: 173 nM
- apparent Kd [4]: 78 nM

Sequence: GAAAAUACAUGAGGAUCACCCAUGUGGUGGCGUCAGAUUGGUUAGGAUAUCUUGGCGGGAUACUGAGAGAAGGAACUUUGAAGG
- apparent Kd [1]: 181 nM
- apparent Kd [2]: 136 nM

Sequence: GGUGGGUCAGGAUAUCCCACACAAUUGCGAACGCGAUGCAGGGAGAAGGGACAUGAGGAUCACCCAUGUGGGAC
- apparent Kd [1]: 54.4 nM
- apparent Kd [2]: 64.9 nM

Sequence: UUGAACAUGAGGAUCACCCAUGUGGAUGAUACCAGCUAAAACAUAAGCCCUUGGCAGCAUUAAAAUGAAAUAUCGAAAAGGAAAG
- apparent Kd (designed as: ON switch for theophylline, no ligand): 143 nM
- apparent Kd (ligand present: theophylline, designed as: ON switch for theophylline): 54.9 nM

Sequence: GCGGACGAUGAGAAGGUAGUAAGGUAGGACAUGAGGAUCACCCAUGUAUGAACUAUCCCAACAACUAAGGAUAUCAGCAACCCU
- apparent Kd [1]: 7.34 nM
- apparent Kd [2]: 5.77 nM

Sequence: GUCAUUCUCAACAUGAGGAUCACCCAUGUCGGUUAUCUGGGCUAGGAUAUCACGAUGCCACUGCGUGAGAAGGAGCGUUCGAUA
- apparent Kd [1]: 67.3 nM
- apparent Kd [2]: 27.5 nM
